# Laboratory results: ChEMBL document CHEMBL4152368, “Novel 4-(2-pyrimidinylamino)benzamide derivatives as potent hedgehog signaling pathway inhibitors” (Bioorg Med Chem, 2018)
# What was measured:
# [1] = Inhibition of Hedgehog signaling pathway in mouse NIH/3T3 cells assessed as reduction in Sonic hedgehog-induced Gli luciferase activity after 48 hrs by Dual-luciferase reporter gene assay; type: cell-based; settings: NIH3T3, 48 h
# Method in brief: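 NIH3T3 cells stably carrying a Gli-luciferase reporter were grown in DMEM/10% FBS with 1 μg/mL puromycin. They were seeded at 2×10⁴ cells/well and cultured overnight at 37 °C, 5% CO₂. Compounds were added as 8-point serial dilutions (0.05–300 nM) in 0.5% FBS with 0.7 μg/mL Sonic Hh agonist, n = 4 wells, for 48 h. Controls were 0.1% DMSO with or without Shh. Read-out was the Firefly/Renilla luciferase ratio.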
# [2] = AUC in Sprague-Dawley rat at 1 mg/kg, iv by LC/MS/MS analysis; type: ADME, organism-based; settings: in vivo
# Method in brief: (§1)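 Male SD rats (3; 180–240 g) received a single 1 mg/kg iv dose at a dosing volume of 5 mL/kg. Blood was sampled at 2, 5, 15 and 30 min and at 1, 2, 4, 6, 8, 10 and 24 h, then centrifuged for 5 min at 4 °C. Plasma underwent protein precipitation and LC/MS/MS in SRM mode with an internal standard. Parameters were derived by noncompartmental analysis.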
# [3] = Half life in Sprague-Dawley rat at 1 mg/kg, iv by LC/MS/MS analysis; type: ADME, organism-based; settings: in vivo; method in brief: as §1
# [4] = Cmax in Sprague-Dawley rat at 1 mg/kg, iv by LC/MS/MS analysis; type: ADME, organism-based; set-up: dose 1 mg/kg, route intravenous; settings: in vivo; method in brief: as §1
# [5] = Apparent volume of distribution in Sprague-Dawley rat at 1 mg/kg, iv by LC/MS/MS analysis; type: ADME, organism-based; settings: in vivo, read-out: Vz; method in brief: as §1
# [6] = Clearance in Sprague-Dawley rat at 1 mg/kg, iv by LC/MS/MS analysis; type: ADME, organism-based; settings: in vivo; method in brief: as §1
IC50 [1] [nM],AUC [2] [ng·h/mL],half-life [3] [min],Cmax [4] [ng/mL],Vd [5] [L/kg],clearance [6] [mL/min/kg],Structure (SMILES)
2.21,–,–,–,–,–,CCc1cnc(Nc2ccc(C(=O)Nc3cc(CN4CCN(C)CC4)ccc3C)cc2)nc1-c1ccc(OC(F)(F)F)cc1
29,521,15,2520,0.7,33.6,Cc1ccc(CN2CCOCC2)cc1NC(=O)c1ccc(Nc2nccc(-c3cccnc3)n2)cc1
1.94,–,–,–,–,–,Cc1ccc(CN2CCCCC2)cc1NC(=O)c1ccc(Nc2ncc(C)c(-c3ccccc3)n2)cc1
1.54,–,–,–,–,–,Cc1ccc(CN2CCN(C)CC2)cc1NC(=O)c1ccc(Nc2ncc(C3CC3)c(-c3ccc(OC(F)(F)F)cc3)n2)cc1
2.14,–,–,–,–,–,Cc1ccc(OCCCN2CCOCC2)cc1NC(=O)c1ccc(Nc2ncc(C)c(-c3ccc(OC(F)(F)F)cc3)n2)cc1
1.89,1370,50.4,1540,0.888,12.3,Cc1ccc(CN2CCOCC2)cc1NC(=O)c1ccc(Nc2ncc(C)c(-c3ccccn3)n2)cc1
2.45,–,–,–,–,–,Cc1ccc(OCCN2CCOCC2)cc1NC(=O)c1ccc(Nc2ncc(C)c(-c3ccc(OC(F)(F)F)cc3)n2)cc1
21.1,–,–,–,–,–,Cc1ccc(CN2CCCC2)cc1NC(=O)c1ccc(Nc2ncc(C)c(-n3ccnc3)n2)cc1
1.07,–,–,–,–,–,Cc1ccc(OCCN(C)C)cc1NC(=O)c1ccc(Nc2ncc(C)c(-c3ccc(OC(F)(F)F)cc3)n2)cc1
0.62,–,–,–,–,–,CCN(CC)CCCNC(=O)c1ccc(C)c(NC(=O)c2ccc(Nc3ncc(C)c(-c4ccc(OC(F)(F)F)cc4)n3)cc2)c1
7.37,–,–,–,–,–,Cc1ccc(CN2CCN(C)CC2)cc1NC(=O)c1ccc(Nc2ncc(C)c(-c3ccccn3)n2)cc1
4.28,787,86.4,863,2.75,21.5,Cc1ccc(OCCN2CCOCC2)cc1NC(=O)c1ccc(Nc2ncc(C)c(-c3ccccc3)n2)cc1
